# Measurements: ChEMBL document CHEMBL1671683, “Activity of linezolid in an in vitro pharmacokinetic-pharmacodynamic model using different dosages and Staphylococcus aureus and Enterococcus faecalis strains with and without a hypermutator phenotype” (Antimicrob Agents Chemother, 2010)
# Tests used:
# [1] = Elimination half-life in healthy human at 600 mg, iv, bid administered as 0.5 hr infusion; type: ADME, organism-based; details: in vivo, read-out: beta t1/2 (converted)
# [2] = AUC in healthy human at 600 mg, iv, bid administered as 0.5 hr infusion; type: ADME, organism-based; details: plasma
# [3] = tested on: Enterococcus faecalis; experiment: Bactericidal activity against 0.5 hrs peripheral compartment culture samples of Enterococcus faecalis ATCC 29212 in two-compartment pharmacokinetic/pharmacodynamic model assessed as effect on bacterial count at 200 mg, bid administered as 0.5 hr infusion; type: functional
# Method in brief: (§1)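 Two-compartment hollow-fibre model in cation-adjusted, protein-free MH broth, 37°C. Linezolid given as simulated 0.5-h infusion twice daily. Inoculum grown 18 h, concentrated 50-fold and placed in the peripheral compartment 3 h before t0. Peripheral samples at set times counted by dilution plating. First 10-fold dilution not plated, limiting detection to 2–3 log10 CFU/ml. Δlog CFU/ml taken from t0 count. Duplicates.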
# [4] = Apparent volume of distribution in two-compartment pharmacokinetic/pharmacodynamic model bid administered as 0.5 hr infusion over 24 hrs; details: in vivo, iv
# [5] = Residual concentration at the end of the administration interval in two-compartment pharmacokinetic/pharmacodynamic model at 800 mg, bid administered as 0.5 hrs infusion; type: ADME; details: iv, read-out: Drug uptake
# [6] = tested on: Enterococcus faecalis; experiment: Bactericidal activity against 48 hrs peripheral compartment culture samples of Enterococcus faecalis Ef1497 in two-compartment pharmacokinetic/pharmacodynamic model assessed as effect on bacterial count at 600 mg, bid administered as 0.5 hr infusion; type: functional
# Method in brief: (§2)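 An 18-h culture concentrated 50-fold was injected into the peripheral compartment 3 h pre-sampling (~10^8 CFU/ml E. faecalis, 10^9 S. aureus). Counts came from dilution plating (detection limit 2–3 log10 CFU/ml), expressed as Δlog CFU/ml from treatment start. Run in duplicate.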
# [7] = in vivo; details: iv, 600 mg
# [8] = tested on: Enterococcus faecalis; experiment: Bactericidal activity against 13 hrs peripheral compartment culture samples of Enterococcus faecalis Ef1497 in two-compartment pharmacokinetic/pharmacodynamic model assessed as effect on bacterial count at 600 mg, bid administered as 0.5 hr infusion; type: functional; method in brief: as §2
# [9] = tested on: Enterococcus faecalis; experiment: Bactericidal activity against 0.5 hrs peripheral compartment culture samples of Enterococcus faecalis Ef1497 MutM3 in two-compartment pharmacokinetic/pharmacodynamic model assessed as effect on bacterial count at 600 mg, bid administered as 0.5 hr infusion; type: functional; method in brief: as §1
# [10] = tested on: Enterococcus faecalis; experiment: AUBC (0 to 24 hrs) in Enterococcus faecalis Ef1497 MutM3 in two-compartment pharmacokinetic/pharmacodynamic model at 200 mg, bid administered as 0.5 hr infusion for 2 days; type: functional
# Method in brief: (§3)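 Hollow-fibre two-compartment model in cation-adjusted, protein-free MH broth at 37°C. Human total-plasma linezolid profile simulated as 0.5-h infusion every 12 h for 48 h. Concentrated 18-h culture injected into the peripheral compartment 3 h before first sample, giving about 10^8 (E. faecalis) or 10^9 (S. aureus) CFU/ml. Viable counts by dilution plating over 0–24 h. Area indices calculated versus growth control curve. Duplicate runs.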
# [11] = Apparent volume of distribution in two-compartment pharmacokinetic/pharmacodynamic model at 200 mg, bid administered as 0.5 hr infusion over 24 hrs; type: ADME, organism-based; details: in vivo, iv
# [12] = tested on: Enterococcus faecalis; experiment: Bactericidal activity against 12 hrs peripheral compartment culture samples of Enterococcus faecalis Ef1497 MutM3 in two-compartment pharmacokinetic/pharmacodynamic model assessed as effect on bacterial count at 600 mg, bid administered as 0.5 hr infusion; type: functional; method in brief: as §1
# [13] = tested on: Enterococcus faecalis; experiment: Bactericidal activity against 12.5 hrs peripheral compartment culture samples of Enterococcus faecalis Ef1497 in two-compartment pharmacokinetic/pharmacodynamic model assessed as effect on bacterial count at 800 mg, bid administered as 0.5 hr infusion; type: functional; method in brief: as §2
# [14] = tested on: Enterococcus faecalis; experiment: Bactericidal activity against 14 hrs peripheral compartment culture samples of Enterococcus faecalis Ef1497 in two-compartment pharmacokinetic/pharmacodynamic model assessed as effect on bacterial count at 600 mg, bid administered as 0.5 hr infusion; type: functional; method in brief: as §2
# [15] = tested on: Enterococcus faecalis; experiment: AUBC (0 to 24 hrs) in Enterococcus faecalis ATCC 29212 in two-compartment pharmacokinetic/pharmacodynamic model at 200 mg, bid administered as 0.5 hr infusion for 2 days; type: functional; method in brief: as §3
# [16] = tested on: Enterococcus faecalis; experiment: Bactericidal activity against 12 hrs peripheral compartment culture samples of Enterococcus faecalis ATCC 29212 in two-compartment pharmacokinetic/pharmacodynamic model assessed as effect on bacterial count at 600 mg, bid administered as 0.5 hr infusion; type: functional; method in brief: as §1
# [17] = Total clearance in two-compartment pharmacokinetic/pharmacodynamic model at 200 mg, bid administered as 0.5 hr infusion over 24 hrs; type: ADME, organism-based; details: in vivo, iv
# [18] = Residual concentration at the end of the administration interval in two-compartment pharmacokinetic/pharmacodynamic model at 600 mg, bid administered as 0.5 hr infusion over 24 hrs; type: ADME; details: in vivo, iv
# [19] = AUC in two-compartment pharmacokinetic/pharmacodynamic model at 200 mg, bid administered as 0.5 hrs infusion; type: ADME; details: iv
# [20] = in vitro; details: two-compartment pharmacokinetic/pharmacodynamic model, iv, 600 mg
# [21] = Tmax in two-compartment pharmacokinetic/pharmacodynamic model at 800 mg, bid administered as 0.5 hrs infusion; type: ADME, organism-based; details: iv
# Method in brief: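 Two-compartment in vitro hollow-fibre model in cation-adjusted, protein-free Mueller-Hinton broth at 37°C. Human total-plasma linezolid profile simulated as 0.5-h infusion every 12 h for 48 h, computer-controlled syringe pump into central compartment. […] Peripheral samples assayed by validated HPLC-UV (quantification limit 0.39 μg/ml). Tmax read directly from concentration-time profiles. Run in duplicate.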
# [22] = Cmax in two-compartment pharmacokinetic/pharmacodynamic model at 800 mg, bid administered as 0.5 hr infusion over 24 hrs; type: ADME, organism-based; design: dose 800 mg; details: iv
# [23] = Total clearance in two-compartment pharmacokinetic/pharmacodynamic model at 600 mg, bid administered as 0.5 hrs infusion; type: ADME, organism-based; details: iv
# [24] = tested on: Enterococcus faecalis; experiment: T>MIC in Enterococcus faecalis Ef1497 MutM3 in two-compartment pharmacokinetic/pharmacodynamic model at 200 mg, bid administered as 0.5 hr infusion for 2 days; type: functional
# [25] = tested on: Enterococcus faecalis; experiment: Bactericidal activity against 24 hrs peripheral compartment culture samples of Enterococcus faecalis Ef1497 MutM3 in two-compartment pharmacokinetic/pharmacodynamic model assessed as effect on bacterial count at 200 mg, bid administered as 0.5 hr infusion; type: functional; method in brief: as §2
# [26] = tested on: Staphylococcus aureus; experiment: Bactericidal activity against 13 hrs peripheral compartment culture samples of Staphylococcus aureus RN4220 in two-compartment pharmacokinetic/pharmacodynamic model assessed as effect on bacterial count at 600 mg, bid administered as 0.5 hr infusion; type: functional; method in brief: as §2
# [27] = tested on: Enterococcus faecalis; experiment: Bactericidal activity against 13 hrs peripheral compartment culture samples of Enterococcus faecalis ATCC 29212 in two-compartment pharmacokinetic/pharmacodynamic model assessed as effect on bacterial count at 600 mg, bid administered as 0.5 hr infusion; type: functional; method in brief: as §2
# [28] = Cmax in healthy human at 600 mg, iv, bid administered as 0.5 hr infusion; type: ADME, organism-based; design: dose 600 mg, route intravenous; details: in vivo
# [29] = Apparent volume of distribution in two-compartment pharmacokinetic/pharmacodynamic model at 600 mg, bid administered as 0.5 hrs infusion; details: iv
compound,measurement,setting,value
CC(=O)NC[C@H]1CN(c2ccc(N3CCOCC3)c(F)c2)C(=O)O1 [LINEZOLID],half-life,[1],5.1 h
same,AUC at 0.5 h,[2],88100 ng·h/mL
same,log10CFU/ml,[3],-0.08
same,Vd,[4],115 L
same,concentration at 0.5 h,[5],1150 ng/mL
same,log10CFU/ml,[6],0.39
same,half-life,[7],6.18 h
same,log10CFU/ml,[8],0.09
same,log10CFU/ml,[9],-0.01
same,AUBC,[10],212.2 log10CFU/ml.hr
same,Vd,[11],137 L
same,log10CFU/ml,[12],0.19
same,log10CFU/ml,[13],-0.03
same,log10CFU/ml,[14],0.13
same,AUBC,[15],214 log10CFU/ml.hr
same,log10CFU/ml,[16],0.15
same,clearance,[17],252 mL/min
same,Drug uptake,[18],1.26 µg/mL
same,AUC at 0.5 h,[19],10100 ng·h/mL
same,half-life at 0.5 h,[20],6.54 h
same,Tmax,[21],0.5 h
same,Cmax,[22],19500 ng/mL
same,clearance,[23],232 mL/min
same,fT>MIC,[24],0%
same,log10CFU/ml,[25],0.52
same,log10CFU/ml,[26],-0.22
same,log10CFU/ml,[27],0.16
same,Cmax,[28],14100 ng/mL
same,Vd,[29],115 L
